For orientation: inhibition means the drop in the measured response relative to a control, in per cent.

Values joined by “and” are separate entries in the source; they are usually repeats but may differ in a detail not shown here. Equal values may be shown once. Active and inactive are the calls of the source. The rule behind the calls is not given here.

The first experiment has as its target T1, C-C chemokine receptor type 2 (Homo sapiens, UniProt P41597). Briefly: Displacement of [3H]-CCR2-RA-[R] from human TEV protease site linked CCR2b expressed in human U20S cell membranes co-expressing Gal4-VP16 transcription factor after 120 mins by scintillation spectrometry. The following applies: read-out: Ki.
Target sequence in this assay (P41597 whole entry, the tested form may be a part): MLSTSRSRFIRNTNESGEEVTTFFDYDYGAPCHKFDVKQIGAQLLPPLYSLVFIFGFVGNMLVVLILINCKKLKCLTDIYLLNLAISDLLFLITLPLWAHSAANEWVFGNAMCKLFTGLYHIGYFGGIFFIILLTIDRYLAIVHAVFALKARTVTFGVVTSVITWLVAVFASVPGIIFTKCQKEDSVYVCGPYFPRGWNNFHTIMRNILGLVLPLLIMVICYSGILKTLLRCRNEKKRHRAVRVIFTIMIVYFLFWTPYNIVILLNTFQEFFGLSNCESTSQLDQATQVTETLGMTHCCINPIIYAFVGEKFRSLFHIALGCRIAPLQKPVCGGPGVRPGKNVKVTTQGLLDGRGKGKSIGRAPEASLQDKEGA
Turning to `CC(=O)C1=C(O)C(=O)N(c2ccc(C)cc2)C1C1CCCCCCC1` (stereo not drawn), the Ki came out at 170 nM.

Consider `CC(=O)C1=C(O)C(=O)N(c2ccc(C)cc2)C1C1CCCCC1` (stereo not drawn), for which the Ki worked out at 81 nM.

For the compound `CC(=O)C1=C(O)C(=O)N(c2ccc(C(F)(F)F)cc2)C1C1CCCCC1` (stereo not drawn), the Ki turned out to be 92 nM.

`CCC(=O)C1=C(O)C(=O)N(c2ccc(C)cc2)C1C1CCCCC1` (stereo not drawn): the Ki came out at 104 nM.

In the case of `CC(=O)C1=C(O)C(=O)N(c2ccc(Br)cc2)C1C1CCCCC1` (stereo not drawn), the Ki was 17 nM.

Turning to `COc1ccc(N2C(=O)C(O)=C(C(C)=O)C2C2CCCCC2)cc1` (stereo not drawn), the Ki came to 217 nM.

As to `Cc1ccc(N2C(=O)C(O)=C(C(=O)C(C)(C)C)C2C2CCCCC2)cc1` (stereo not drawn), the Ki was 158 nM.

The same experiment, now with this note: read-out: pKi (converted).
For `CC(=O)C1=C(O)C(=O)N(c2ccc(C)cc2)C1C1CCCCCCC1` (stereo not drawn), the Ki was 162 nM.

As to `COc1ccc(N2C(=O)C(O)=C(C(C)=O)C2C2CCCCC2)cc1` (stereo not drawn), the Ki was 214 nM.

Regarding `Cc1ccc(N2C(=O)C(O)=C(C(=O)C(C)(C)C)C2C2CCCCC2)cc1` (stereo not drawn), the Ki was 155 nM.

Another experiment concerns the target T2, C-C chemokine receptor type 1 (Homo sapiens) (UniProt P32246).
T2 sequence (whole entry): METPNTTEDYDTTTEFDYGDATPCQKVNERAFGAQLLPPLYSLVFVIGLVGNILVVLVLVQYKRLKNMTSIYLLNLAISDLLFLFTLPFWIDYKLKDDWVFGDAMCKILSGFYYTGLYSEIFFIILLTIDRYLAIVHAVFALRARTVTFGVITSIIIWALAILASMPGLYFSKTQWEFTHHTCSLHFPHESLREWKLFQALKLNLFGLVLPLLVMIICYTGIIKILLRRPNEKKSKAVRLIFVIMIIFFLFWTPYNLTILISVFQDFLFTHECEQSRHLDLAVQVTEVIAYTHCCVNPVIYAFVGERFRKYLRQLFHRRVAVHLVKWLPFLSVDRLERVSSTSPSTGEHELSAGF
Briefly: Displacement of [3H]-CCR2-RA-[R] from human TEV protease site linked CCR1 expressed in human U20S cell membranes co-expressing Gal4-VP16 transcription factor at 1 uM after 120 mins by scintillation spectrometry relative to control.
Settings: not given
On the technique in general: Loss of bound radioactivity is the signal in a displacement assay; it reports binding, not function.
`Cc1ccc(N2C(=O)C(O)=C(C(=O)OC(C)C)C2C2CCCCC2)cc1` (stereo not drawn) registered an inhibition of 36%.

Compound `CC(=O)C1=C(O)C(=O)N(c2ccc(C)cc2)C1c1cccc(C)c1` (stereo not drawn) came in with an inhibition of 47%.

On to `COc1cccc(C2C(C(C)=O)=C(O)C(=O)N2c2ccc(C)cc2)c1` (stereo not drawn), for which the inhibition came out at 28%.

The compound `CC(=O)C1=C(O)C(=O)N(c2cccc(F)c2)C1C1CCCCC1` (stereo not drawn) had an inhibition of 44%.

As to `CC(=O)C1=C(O)C(=O)N(c2ccccc2)C1C1CCCCC1` (stereo not drawn), the inhibition was 42%.

Another experiment concerns the target T1, C-C chemokine receptor type 2. Nature of the experiment: Displacement of [3H]-CCR2-RA-[R] from human TEV protease site linked CCR2b expressed in human U20S cell membranes co-expressing Gal4-VP16 transcription factor at 1 uM after 120 mins by scintillation spectrometry relative to control.
Settings: not given
Target sequence in this assay (P41597 whole entry, looked up, the tested form may be a part): as the sequence (P41597 whole entry, the tested form may be a part) above
In turn, `CC(=O)C1=C(O)C(=O)N(c2ccc(C)cc2)C1c1cccc(Cl)c1` (stereo not drawn) displayed an inhibition of 19%.

`CCOC(=O)C1=C(O)C(=O)N(c2ccc(C)cc2)C1C1CCCCC1` (stereo not drawn) showed an inhibition of 31%.

Consider `CC(=O)C1=C(O)C(=O)N(c2ccc(C)cc2)C1c1ccc(C)cc1` (stereo not drawn), for which the inhibition amounted to 36%.

For `O=C(C1=C(O)C(=O)N(c2ccc(Br)cc2F)C1c1cccc(Br)c1)C1CC1` (stereo not drawn), the inhibition is 45%.

`Cc1ccc(N2C(=O)C(O)=C(C(=O)OC(C)C)C2C2CCCCC2)cc1` (stereo not drawn) yielded an inhibition of 6%.

The compound `CC(=O)C1=C(O)C(=O)N(c2ccc(C)cc2)C1c1cccc(C)c1` (stereo not drawn) had an inhibition of 11%.

As for `COc1cccc(C2C(C(C)=O)=C(O)C(=O)N2c2ccc(C)cc2)c1` (stereo not drawn), the inhibition stood at 0%.

Regarding `CC(=O)C1=C(O)C(=O)N(c2cccc(F)c2)C1C1CCCCC1` (stereo not drawn), the inhibition turned out to be 47%.

Take `CC(=O)C1=C(O)C(=O)N(c2ccc(C)cc2)C1c1cccc(Br)c1` (stereo not drawn): the inhibition came to 19%.

In turn, `CC(=O)C1=C(O)C(=O)N(c2ccc(C)cc2)C1c1ccccc1` (stereo not drawn) gave an inhibition of 39%.

`Cc1ccc(N2C(=O)C(O)=C(C(=O)c3ccccc3)C2C2CCCCC2)cc1` (stereo not drawn) showed an inhibition of 37%.

In turn, `COc1ccc(C2C(C(C)=O)=C(O)C(=O)N2c2ccc(C)cc2)cc1` (stereo not drawn) had an inhibition of 5%.

With `CC(=O)C1=C(O)C(=O)N(c2ccccc2)C1C1CCCCC1` (stereo not drawn), the inhibition is 45%.

The next experiment concerns the target T3, C-C chemokine receptor type 1 (Homo sapiens, UniProt P32246).
T3 sequence (P32246 whole entry): T2 sequence (whole entry)
Briefly: Antagonist activity at human TEV protease site linked CCR1 expressed in human U20S cell membranes co-expressing Gal4-VP16 transcription factor assessed as reduction in CCL3-induced G-protein activation preincubated for 30 mins in presence of CCL3 followed by incubation of 90 mins by [35S]GTPgammaS binding assay. Format: functional. The following applies: read-out: IC50. In outline:
(§1)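 Stably transfected U2OS membranes (10 μg; human CCR1 or CCR2b) in 50 mM Tris-HCl pH 7.4 with 5 mM MgCl2, 100 mM NaCl, 1 mM EDTA, 0.05% BSA, 10 μM GDP and 10 μg saponin. Preincubated with graded compound plus 8 nM CCL3 (CCR1) or 20 nM CCL2 (CCR2), then 0.3 nM [35S]GTPγS for 90 min at 25 °C.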
Regarding `O=C(C1=C(O)C(=O)N(c2ccc(Br)cc2F)C1c1cccc(Br)c1)C1CC1` (stereo not drawn), the IC50 is 8640 nM.

Still in this experiment, the particulars now being: read-out: pIC50 (converted).
With `O=C(C1=C(O)C(=O)N(c2ccc(Br)cc2F)C1c1cccc(Br)c1)C1CC1` (stereo not drawn), the IC50 is 8510 nM.

The target of a further experiment is T1, C-C chemokine receptor type 2. Briefly: Antagonist activity at human TEV protease site linked CCR2b expressed in human U20S cell membranes co-expressing Gal4-VP16 transcription factor assessed as reduction in CCL2-induced G-protein activation preincubated for 30 mins in presence of CCL2 followed by incubation of 90 mins by [35S]GTPgammaS binding assay. Format: functional. The following applies: read-out: IC50. Summed up: as §1
In general terms: GTPγS is a poorly hydrolysed GTP analogue; its binding reports G protein activation.
Target sequence in this assay (P41597 whole entry, the tested form may be a part): as the sequence (P41597 whole entry, the tested form may be a part) above
In the case of `O=C(C1=C(O)C(=O)N(c2ccc(Br)cc2F)C1c1cccc(Br)c1)C1CC1` (stereo not drawn), the IC50 was determined as 8770 nM.

For another experiment the target is unchanged. Briefly: Inverse agonist activity at human TEV protease site linked CCR2b expressed in human U20S cell membranes co-expressing Gal4-VP16 transcription factor assessed as decrease in basal activity at 100 uM after 90 mins in presence of GDP by [35S]GTPgammaS binding assay relative to control. It is filed as functional.
Settings: not given
In outline:
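Basal G-protein activation on human CCR2b U2OS membranes (10 μg) plus 10 μg saponin and 10 μM GDP, pH 7.4 Tris buffer with NaCl, EDTA and BSA, no CCL2. Compound preincubated 30 min at 25 °C, then 90 min with 0.3 nM [35S]GTPγS. Bound label measured after filtration; change from basal.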
Target sequence in this assay (P41597 whole entry, looked up, the tested form may be a part): as the sequence (P41597 whole entry, the tested form may be a part) above
As for `O=C(C1=C(O)C(=O)N(c2ccc(Br)cc2F)C1c1cccc(Br)c1)C1CC1` (stereo not drawn), the Imax was 58%.

Another experiment has as its target T2, C-C chemokine receptor type 1 (Homo sapiens). Briefly: Inverse agonist activity at human TEV protease site linked CCR1 expressed in human U20S cell membranes co-expressing Gal4-VP16 transcription factor assessed as decrease in basal activity after 90 mins in presence of 1 uM GDP by [35S]GTPgammaS binding assay relative to control.
Settings: not given
It is filed as functional. Summed up: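 Basal [35S]GTPγS binding on human CCR1 U2OS membranes (10 μg) with saponin, in Tris/MgCl2/NaCl/EDTA/0.05% BSA, pH 7.4, without chemokine. Compound was tested at 100 μM with GDP at 1, 10 or 20 μM. Preincubation was 30 min at 25 °C, then 90 min after adding 0.3 nM [35S]GTPγS. Filtration and scintillation read-out; decrease versus basal.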
For `O=C(C1=C(O)C(=O)N(c2ccc(Br)cc2F)C1c1cccc(Br)c1)C1CC1` (stereo not drawn), the result was Active.

The next experiment has as its target T3, C-C chemokine receptor type 1. Briefly: biochemical.
Settings: not given
Compound `CC(=O)C1=C(O)C(=O)N(c2ccc(C)cc2)C1c1cccc(Cl)c1` (stereo not drawn) returned a Ki of 198 nM.

`CCOC(=O)C1=C(O)C(=O)N(c2ccc(C)cc2)C1C1CCCCC1` (stereo not drawn) gave a Ki of 200 nM.

`CC(=O)C1=C(O)C(=O)N(c2ccc(C)cc2)C1c1ccc(C)cc1` (stereo not drawn): the Ki is 195 nM and 198 nM.

As to `O=C(C1=C(O)C(=O)N(c2ccc(Br)cc2F)C1c1cccc(Br)c1)C1CC1` (stereo not drawn), the Ki was found to be 50 nM.

As to `CC(=O)C1=C(O)C(=O)N(c2ccc(C)cc2)C1C1CCCCCCC1` (stereo not drawn), the Ki amounted to 57 nM.

`CC(=O)C1=C(O)C(=O)N(c2ccc(C)cc2)C1C1CCCCC1` (stereo not drawn) registered a Ki of 56 nM.

For `CC(=O)C1=C(O)C(=O)N(c2ccc(C(F)(F)F)cc2)C1C1CCCCC1` (stereo not drawn), the Ki was 138 nM and 144 nM.

In turn, `CC(=O)C1=C(O)C(=O)N(c2ccc(C)cc2)C1c1cccc(Br)c1` (stereo not drawn) returned a Ki of 181 nM.

The compound `CCC(=O)C1=C(O)C(=O)N(c2ccc(C)cc2)C1C1CCCCC1` (stereo not drawn) registered a Ki of 30 nM.

Turning to `CC(=O)C1=C(O)C(=O)N(c2ccc(C)cc2)C1c1ccccc1` (stereo not drawn), the Ki was determined as 162 nM.

Turning to `CC(=O)C1=C(O)C(=O)N(c2ccc(Br)cc2)C1C1CCCCC1` (stereo not drawn), the Ki was 24 nM.

For the compound `Cc1ccc(N2C(=O)C(O)=C(C(=O)c3ccccc3)C2C2CCCCC2)cc1` (stereo not drawn), the Ki is 77 nM.

`COc1ccc(C2C(C(C)=O)=C(O)C(=O)N2c2ccc(C)cc2)cc1` (stereo not drawn) yielded a Ki of 541 nM.

With `COc1ccc(N2C(=O)C(O)=C(C(C)=O)C2C2CCCCC2)cc1` (stereo not drawn), the Ki came to 260 nM.

In turn, `Cc1ccc(N2C(=O)C(O)=C(C(=O)C(C)(C)C)C2C2CCCCC2)cc1` (stereo not drawn) showed a Ki of 22 nM.
